In ChEMBL document CHEMBL2040841, “Design, synthesis and evaluation of triazole functionalized ring-fused 2-pyridones as antibacterial agents” (Eur J Med Chem, 2012):
The source made the active and inactive calls. The calls are words filed in the database; no cut-off is given here.

How the values were obtained:
Escherichia coli [1] = assay: Inhibition of type 1 pili formation in uropathogenic Escherichia coli isolate UTI89 assessed as inhibition of biofilm formation after 24 hrs by crystal violet staining method; type: functional, organism-based; settings: isolate UTI89, 24 h
Procedure, shortened: (§1)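 UTI89 grown overnight in LB at 37 °C, then diluted 1:1000 in LB under type-1 pili inducing conditions. Compounds were added at a constant DMSO level, and the plates were incubated 24 h in humid boxes at 26 °C. Wells were washed with water, air dried and stained with 1% crystal violet, and absorbance was read at 600 nm. Growth was monitored in separate plates. Triplicates were compared with DMSO-treated controls.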

Escherichia coli [2] = assay: Antibacterial activity against uropathogenic Escherichia coli isolate UTI89 assessed as inhibition of biofilm formation at 200 uM after 24 hrs by crystal violet staining method; type: functional, organism-based; procedure, shortened: as §1

EC50 (Escherichia coli [1])	SMILES	inhibition (Escherichia coli [2])
> 200 µM	Cn1cc(-c2c(Cc3cccc4ccccc34)c(Br)c(=O)n3c2SC[C@H]3C(=O)O)nn1	inactive
200 µM	Cc1ccc(Cn2cc(-c3c(Cc4cccc5ccccc45)c(Br)c(=O)n4c3SC[C@H]4C(=O)O)nn2)cc1	inactive
100 µM	O=C(O)[C@@H]1CSc2c(-c3cn(Cc4ccccc4)nn3)c(Cc3cccc4ccccc34)c(Br)c(=O)n21	–
75 µM	O=C(O)c1c(-c2c[nH]nn2)sc2c(C3CC3)c(Cc3cccc4ccccc34)cc(=O)n12	–
> 200 µM	O=C(O)[C@@H]1CSc2c(-c3c[nH]nn3)c(Cc3cccc4ccccc34)cc(=O)n21	inactive
> 200 µM	Nc1ccc(Cn2cc(-c3c(Cc4cccc5ccccc45)cc(=O)n4c3SC[C@H]4C(=O)O)nn2)cc1	inactive
> 200 µM	O=C(O)[C@@H]1CSc2c(-c3cn([C@H](CO)Cc4ccccc4)nn3)c(Cc3cccc4ccccc34)cc(=O)n21	inactive
> 200 µM	CCn1cc(-c2c(Cc3cccc4ccccc34)cc(=O)n3c2SC[C@H]3C(=O)O)nn1	inactive
9 µM	Cn1cc(-c2sc3c(-c4cccc(C(F)(F)F)c4)c(Cc4cccc5ccccc45)cc(=O)n3c2C(=O)O)nn1	–
> 200 µM	O=C(O)[C@@H]1CSc2c(-c3c[nH]nn3)c(Cc3cccc4ccccc34)c(Br)c(=O)n21	inactive
> 200 µM	Cn1cc(-c2c(Cc3cccc4ccccc34)cc(=O)n3c2SC[C@H]3C(=O)O)nn1	inactive
35 µM	O=C(O)[C@@H]1CSc2c(-c3cn(Cc4ccc([N+](=O)[O-])cc4)nn3)c(Cc3cccc4ccccc34)c(Br)c(=O)n21	–
> 200 µM	O=C(O)[C@@H]1CSc2c(-c3cn([C@@H]4OC[C@@H](O)[C@H](O)[C@H]4O)nn3)c(Cc3cccc4ccccc34)c(Br)c(=O)n21	inactive
100 µM	O=C(O)[C@@H]1CSc2c(-c3cn(Cc4ccccc4)nn3)c(Cc3cccc4ccccc34)cc(=O)n21	–
> 200 µM	O=C(O)[C@@H]1CSc2c(-c3cn(CC4CC4)nn3)c(Cc3cccc4ccccc34)c(Br)c(=O)n21	inactive
> 200 µM	O=C(O)c1c(-c2cn(Cc3ccccc3)nn2)sc2c(C3CC3)c(Cc3cccc4ccccc34)cc(=O)n12	inactive
150 µM	O=C(O)[C@@H]1CSc2c(-c3cn([C@H](CO)Cc4ccccc4)nn3)c(Cc3cccc4ccccc34)c(Br)c(=O)n21	–
75 µM	Cc1ccc(Cn2cc(-c3c(Cc4cccc5ccccc45)cc(=O)n4c3SC[C@H]4C(=O)O)nn2)cc1	–
50 µM	O=C(O)c1c(-c2cn(Cc3ccccc3)nn2)sc2c(-c3cccc(C(F)(F)F)c3)c(Cc3cccc4ccccc34)cc(=O)n12	–
> 200 µM	O=C(O)[C@@H]1CSc2c(-c3cn(CC4CC4)nn3)c(Cc3cccc4ccccc34)cc(=O)n21	inactive
> 200 µM	CCn1cc(-c2c(Cc3cccc4ccccc34)c(Br)c(=O)n3c2SC[C@H]3C(=O)O)nn1	inactive
> 200 µM	O=C(O)[C@@H]1CSc2c(-c3cn([C@@H]4OC[C@@H](O)[C@H](O)[C@H]4O)nn3)c(Cc3cccc4ccccc34)cc(=O)n21	inactive
150 µM	Cn1cc(-c2sc3c(C4CC4)c(Cc4cccc5ccccc45)cc(=O)n3c2C(=O)O)nn1	inactive
> 200 µM	O=C(O)c1c(-c2c[nH]nn2)sc2c(-c3cccc(C(F)(F)F)c3)c(Cc3cccc4ccccc34)cc(=O)n12	inactive
